Assay results taken from ChEMBL document CHEMBL5674890, “Selective inhibition of CBP/p300 HAT by A-485 results in suppression of lipogenesis and hepatic gluconeogenesis” (Cell Death Dis, 2020).
Activity calls are given as the source filed them. The rule behind the calls is not given here.

Assays:
Hepatocyte [1] = test: Inhibition of lipogenesis in mouse primary hepatocytes assessed as increase in ACO mRNA expression at 3 uM in presence of 100 nM insulin and 5 to 25 mM glucose measured after 18 hrs by RT-qPCR assay; assay type: functional, cell-based
Method in brief: (§1)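 Primary hepatocytes isolated from C57BL/6 mice by two-step perfusion. Cells incubated 18 h with 3 μM inhibitor, with 0 or 100 nM insulin and 5 or 25 mM glucose. Transcripts quantified by SYBR Green RT-qPCR after Trizol RNA extraction; proteins by western blot of lysates. Mean ± SEM.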

Mus musculus [2] = test: Anti-obesity activity in C57BL/6 mouse supplemented with high fat diet assessed as effect on total lean mass at 20 mg/kg/day, ip administered for 1 week; assay type: functional, organism-based; settings: time 1.0 weeks
Method in brief: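 Male C57BL/6 mice fed high-fat diet for 14 weeks from 5 weeks of age, then ip 20 mg·kg−1·day−1 for 7 days. Body weight, EchoMRI lean/fat mass, and random or 16 h-fasted blood glucose recorded, as the line states.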

Hepatocyte [3] = test: Inhibition of glucogenesis in mouse primary hepatocytes stimulated with 100 uM 8-Br-cAMP assessed as decrease in FBP mRNA expression at 3 uM measured after 8 hrs by RT-qPCR assay
Hepatocyte [4] = test: Inhibition of glucogenesis in mouse primary hepatocytes stimulated with 100 uM 8-Br-cAMP assessed as decrease in PEPCK mRNA expression at 3 uM in presence of cAMP measured after 8 hrs by RT-qPCR assay; assay type: functional, cell-based
Method in brief: (§2)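 Primary mouse hepatocytes treated with 3 μM compound and 100 μM 8-Br-cAMP for 8 h. Trizol RNA, SYBR Green RT-qPCR of the named transcript. Mean ± SEM, three independent experiments.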

Mus musculus [5] = test: Inhibition of hepatic lipogenesis in C57BL/6 mouse supplemented with normal chow diet assessed as effect on ACO mRNA expression at 20 mg/kg/day, ip administered for 1 week measured by RT-qPCR assay; assay type: functional, organism-based; settings: time 1.0 weeks
Method in brief: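 Normal-chow male C57BL/6 mice, 8 weeks old, were injected ip at 20 mg·kg−1·day−1 daily for 7 days or given vehicle. Liver RNA was extracted with Trizol, and fatty-acid-oxidation gene transcripts were quantified by SYBR Green RT-qPCR. n = 5–9; mean ± SEM.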

[6] = molecular target: T1, CREB-binding protein/Histone acetyltransferase p300 (Homo sapiens) (UniProt Q09472+Q92793); test: Inhibition of CBP/p300 in human HepG2 cells assessed as increase in FOXO1 and COP1 interaction at 3 uM; assay type: cell-based
Method in brief: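 HepG2 cells treated with 3 μM compound. FOXO1–COP1 interaction assessed by immunoprecipitation: lysate with antibody 2 h, then protein A/G beads overnight at 4 °C, followed by western blot.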

[7] = molecular target: T1, CREB-binding protein/Histone acetyltransferase p300 (Homo sapiens); test: Inhibition of CBP/p300 in human HepG2 cells stimulated with 100 uM 8-Br-cAMP assessed as induction of FOXO1 deacetylation at 3 uM measured after 6 hrs; assay type: cell-based
Method in brief: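 HepG2 cells given 3 μM compound and 100 μM 8-Br-cAMP for 6 h. Endogenous FOXO1 immunoprecipitated and its acetylation detected by immunoblot.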

Hepatocyte [8] = test: Inhibition of glucogenesis in mouse primary hepatocytes stimulated with 100 uM 8-Br-cAMP assessed as effect on HNF4alpha mRNA expression at 3 uM measured after 8 hrs by RT-qPCR assay; assay type: functional, cell-based; method in brief: as §2
Mus musculus [9] = test: Inhibition of lipogenesis in C57BL/6 mouse supplemented with normal chow diet assessed as decrease in ChREBP mRNA expression at 20 mg/kg/day, ip administered for 1 week measured by RT-qPCR assay; assay type: functional, organism-based; settings: time 1.0 weeks
Method in brief: (§3)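 Eight-week-old male C57BL/6 mice on normal chow were given 20 mg·kg−1·day−1 ip daily for 7 days or vehicle. Epididymal WAT was collected. Lipogenic, adipogenic and fatty-acid-oxidation transcripts were quantified by Trizol extraction and SYBR Green RT-qPCR. FAS, ACC, PPARγ and C/EBPα protein were assessed by western blot. n = 5–9; mean ± SEM.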

Mus musculus [10] = test: Inhibition of lipogenesis in C57BL/6 mouse supplemented with high-fat diet assessed as decrease in weight of inguinal white adipose tissue (iWAT) at 20 mg/kg/day, ip administered for 1 week; assay type: functional, organism-based; settings: time 1.0 weeks
Method in brief: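 Male C57BL/6 mice were fed high-fat diet for 14 weeks from 5 weeks of age, then injected ip with 20 mg·kg−1·day−1 for 7 days or given vehicle. Epididymal and inguinal WAT were weighed, examined by H&E, and analysed. Transcripts were measured by Trizol/SYBR Green RT-qPCR; proteins by western blot. n = 5–9; mean ± SEM.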

Hepatocyte [11] = test: Inhibition of glucogenesis in mouse primary hepatocytes stimulated with 100 uM 8-Br-cAMP assessed as effect on FOXO1 mRNA expression at 3 uM measured after 8 hrs by RT-qPCR assay; assay type: functional, cell-based; method in brief: as §2
Hepatocyte [12] = test: Inhibition of glucogenesis in mouse primary hepatocytes stimulated with 100 uM 8-Br-cAMP assessed as decrease in C/EBPalpha protein expression at 3 uM measured after 12 hrs by western blot analysis; assay type: functional, cell-based
Method in brief: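 Primary mouse hepatocytes incubated 12 h with 3 μM compound and 100 μM 8-Br-cAMP. Lysates western blotted for FOXO1, C/EBPα or PGC1α. Three independent experiments.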

Mus musculus [13] = test: Inhibition of lipogenesis in C57BL/6 mouse supplemented with normal chow diet assessed as decrease in PPARgamma protein expression at 20 mg/kg/day, ip administered for 1 week measured measured by western blot analysis; assay type: functional, organism-based; settings: time 1.0 weeks; method in brief: as §3
HepG2 = test: Inhibition of glucogenesis in human HepG2 cells stimulated with 8-Br-cAMP at 3 uM assessed as effect on increased CRE luciferase activity; assay type: functional, cell-based
Method in brief: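 HepG2 cells treated with 3 μM compound; CRE reporter activity measured. Mean ± SEM, three independent experiments.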

Hepatocyte [14] = test: Inhibition of lipogenesis in mouse primary hepatocytes assessed as decrease in HMGCS1 mRNA expression at 3 uM in presence of 100 nM insulin and 5 to 25 mM glucose measured after 18 hrs by RT-qPCR assay; assay type: functional, cell-based; method in brief: as §1
Adipocyte = test: Inhibition of lipogenesis in mouse adipocytes isolated stromal vascular cells assessed as decrease in FABP4 mRNA expression measured after 24 hrs by RT-qPCR assay; assay type: functional, cell-based
Method in brief: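 Stromal vascular cells from inguinal WAT of C57BL/6 mice, grown in DMEM/F12 + 10% FBS at 37 °C, 10% CO2. At confluence, induced 48 h with 5 μg/ml insulin, 1 μM dexamethasone, 0.5 mM isobutylmethylxanthine, then 6 days in 5 μg/ml insulin; fully differentiated day 8. Mature adipocytes exposed to inhibitor 24 h. Total RNA by Trizol, SYBR Green RT-qPCR; protein by western blot.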

Hepatocyte [15] = test: Inhibition of lipogenesis in mouse primary hepatocytes assessed as decrease in ChREBP protein expression at 3 uM in presence of 100 nM insulin and 5 to 25 mM glucose measured after 18 hrs by western blot analysis; assay type: functional, cell-based
Hepatocyte [16] = test: Inhibition of glucogenesis in mouse primary hepatocytes stimulated with 100 uM 8-Br-cAMP assessed as decrease in G6Pc mRNA expression at 3 uM in combination with 2 mM metformin measured by RT-qPCR assay; assay type: functional, cell-based
Method in brief: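 Primary mouse hepatocytes given 3 μM compound with 2 mM metformin in the presence of 100 μM 8-Br-cAMP. Gluconeogenic gene mRNA measured by SYBR Green RT-qPCR. Mean ± SEM, three independent experiments.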

T1 sequence (Q09472 whole entry, looked up): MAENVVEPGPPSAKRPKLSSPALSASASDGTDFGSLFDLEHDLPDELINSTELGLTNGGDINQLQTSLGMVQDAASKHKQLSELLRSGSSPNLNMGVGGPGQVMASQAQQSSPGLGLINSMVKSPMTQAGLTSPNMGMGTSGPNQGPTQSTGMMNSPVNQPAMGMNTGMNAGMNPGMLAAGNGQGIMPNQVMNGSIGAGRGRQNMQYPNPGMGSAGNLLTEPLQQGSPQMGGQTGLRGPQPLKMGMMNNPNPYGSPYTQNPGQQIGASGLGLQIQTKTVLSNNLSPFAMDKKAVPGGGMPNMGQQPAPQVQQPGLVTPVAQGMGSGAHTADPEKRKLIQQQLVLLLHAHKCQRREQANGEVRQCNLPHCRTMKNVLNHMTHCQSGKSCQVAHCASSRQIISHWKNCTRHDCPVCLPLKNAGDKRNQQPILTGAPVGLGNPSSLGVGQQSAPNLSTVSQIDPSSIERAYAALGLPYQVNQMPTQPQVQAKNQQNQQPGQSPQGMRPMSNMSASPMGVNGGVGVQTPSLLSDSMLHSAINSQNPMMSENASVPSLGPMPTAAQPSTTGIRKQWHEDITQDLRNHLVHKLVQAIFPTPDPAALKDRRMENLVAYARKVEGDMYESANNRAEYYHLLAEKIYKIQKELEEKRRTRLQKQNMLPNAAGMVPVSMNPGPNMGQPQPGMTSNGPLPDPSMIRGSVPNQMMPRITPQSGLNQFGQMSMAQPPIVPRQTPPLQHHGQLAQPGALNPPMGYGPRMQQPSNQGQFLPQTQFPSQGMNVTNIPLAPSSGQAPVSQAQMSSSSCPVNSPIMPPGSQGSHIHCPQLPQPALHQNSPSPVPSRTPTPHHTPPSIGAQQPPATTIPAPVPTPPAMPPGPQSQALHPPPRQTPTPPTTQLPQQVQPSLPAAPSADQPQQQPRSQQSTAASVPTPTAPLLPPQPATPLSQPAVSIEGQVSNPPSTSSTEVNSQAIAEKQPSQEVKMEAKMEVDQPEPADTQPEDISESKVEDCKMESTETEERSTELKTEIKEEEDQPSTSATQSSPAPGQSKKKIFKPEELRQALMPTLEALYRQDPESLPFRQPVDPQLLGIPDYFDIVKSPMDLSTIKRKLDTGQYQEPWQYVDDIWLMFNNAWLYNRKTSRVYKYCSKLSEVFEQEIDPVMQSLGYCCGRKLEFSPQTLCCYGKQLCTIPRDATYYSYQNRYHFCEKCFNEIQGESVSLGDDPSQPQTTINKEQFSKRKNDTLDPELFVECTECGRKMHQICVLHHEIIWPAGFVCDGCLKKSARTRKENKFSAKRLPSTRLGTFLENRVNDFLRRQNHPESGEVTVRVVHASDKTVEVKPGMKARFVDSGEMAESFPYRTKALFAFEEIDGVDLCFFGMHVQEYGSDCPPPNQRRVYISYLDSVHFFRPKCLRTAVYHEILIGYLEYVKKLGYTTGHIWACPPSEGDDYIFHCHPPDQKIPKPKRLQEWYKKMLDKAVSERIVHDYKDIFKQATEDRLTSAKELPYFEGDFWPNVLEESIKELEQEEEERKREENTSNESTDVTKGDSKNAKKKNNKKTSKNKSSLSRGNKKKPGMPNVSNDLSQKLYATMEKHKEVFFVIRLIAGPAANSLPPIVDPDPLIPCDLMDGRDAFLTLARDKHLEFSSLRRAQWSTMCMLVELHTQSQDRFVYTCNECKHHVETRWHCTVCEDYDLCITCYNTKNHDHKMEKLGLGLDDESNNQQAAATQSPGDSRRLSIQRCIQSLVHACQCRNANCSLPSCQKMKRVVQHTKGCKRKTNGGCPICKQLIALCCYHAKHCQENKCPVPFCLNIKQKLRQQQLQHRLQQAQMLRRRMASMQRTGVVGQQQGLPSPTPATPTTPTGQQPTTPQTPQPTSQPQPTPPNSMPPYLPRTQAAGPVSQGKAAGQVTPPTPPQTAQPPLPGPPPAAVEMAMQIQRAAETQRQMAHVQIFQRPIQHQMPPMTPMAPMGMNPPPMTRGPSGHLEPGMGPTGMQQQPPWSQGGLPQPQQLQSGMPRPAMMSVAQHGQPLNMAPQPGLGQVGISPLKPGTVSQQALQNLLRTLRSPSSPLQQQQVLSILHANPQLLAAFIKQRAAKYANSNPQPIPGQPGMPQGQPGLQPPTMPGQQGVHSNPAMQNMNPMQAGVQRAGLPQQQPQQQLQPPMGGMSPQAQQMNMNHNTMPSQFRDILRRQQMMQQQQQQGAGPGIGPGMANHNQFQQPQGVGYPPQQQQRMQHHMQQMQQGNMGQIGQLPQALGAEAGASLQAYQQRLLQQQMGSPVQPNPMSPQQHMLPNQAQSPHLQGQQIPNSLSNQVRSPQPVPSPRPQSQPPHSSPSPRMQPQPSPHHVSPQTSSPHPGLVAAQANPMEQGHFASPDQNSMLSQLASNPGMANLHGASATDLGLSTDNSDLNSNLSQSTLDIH
T1 sequence (Q92793 whole entry, looked up): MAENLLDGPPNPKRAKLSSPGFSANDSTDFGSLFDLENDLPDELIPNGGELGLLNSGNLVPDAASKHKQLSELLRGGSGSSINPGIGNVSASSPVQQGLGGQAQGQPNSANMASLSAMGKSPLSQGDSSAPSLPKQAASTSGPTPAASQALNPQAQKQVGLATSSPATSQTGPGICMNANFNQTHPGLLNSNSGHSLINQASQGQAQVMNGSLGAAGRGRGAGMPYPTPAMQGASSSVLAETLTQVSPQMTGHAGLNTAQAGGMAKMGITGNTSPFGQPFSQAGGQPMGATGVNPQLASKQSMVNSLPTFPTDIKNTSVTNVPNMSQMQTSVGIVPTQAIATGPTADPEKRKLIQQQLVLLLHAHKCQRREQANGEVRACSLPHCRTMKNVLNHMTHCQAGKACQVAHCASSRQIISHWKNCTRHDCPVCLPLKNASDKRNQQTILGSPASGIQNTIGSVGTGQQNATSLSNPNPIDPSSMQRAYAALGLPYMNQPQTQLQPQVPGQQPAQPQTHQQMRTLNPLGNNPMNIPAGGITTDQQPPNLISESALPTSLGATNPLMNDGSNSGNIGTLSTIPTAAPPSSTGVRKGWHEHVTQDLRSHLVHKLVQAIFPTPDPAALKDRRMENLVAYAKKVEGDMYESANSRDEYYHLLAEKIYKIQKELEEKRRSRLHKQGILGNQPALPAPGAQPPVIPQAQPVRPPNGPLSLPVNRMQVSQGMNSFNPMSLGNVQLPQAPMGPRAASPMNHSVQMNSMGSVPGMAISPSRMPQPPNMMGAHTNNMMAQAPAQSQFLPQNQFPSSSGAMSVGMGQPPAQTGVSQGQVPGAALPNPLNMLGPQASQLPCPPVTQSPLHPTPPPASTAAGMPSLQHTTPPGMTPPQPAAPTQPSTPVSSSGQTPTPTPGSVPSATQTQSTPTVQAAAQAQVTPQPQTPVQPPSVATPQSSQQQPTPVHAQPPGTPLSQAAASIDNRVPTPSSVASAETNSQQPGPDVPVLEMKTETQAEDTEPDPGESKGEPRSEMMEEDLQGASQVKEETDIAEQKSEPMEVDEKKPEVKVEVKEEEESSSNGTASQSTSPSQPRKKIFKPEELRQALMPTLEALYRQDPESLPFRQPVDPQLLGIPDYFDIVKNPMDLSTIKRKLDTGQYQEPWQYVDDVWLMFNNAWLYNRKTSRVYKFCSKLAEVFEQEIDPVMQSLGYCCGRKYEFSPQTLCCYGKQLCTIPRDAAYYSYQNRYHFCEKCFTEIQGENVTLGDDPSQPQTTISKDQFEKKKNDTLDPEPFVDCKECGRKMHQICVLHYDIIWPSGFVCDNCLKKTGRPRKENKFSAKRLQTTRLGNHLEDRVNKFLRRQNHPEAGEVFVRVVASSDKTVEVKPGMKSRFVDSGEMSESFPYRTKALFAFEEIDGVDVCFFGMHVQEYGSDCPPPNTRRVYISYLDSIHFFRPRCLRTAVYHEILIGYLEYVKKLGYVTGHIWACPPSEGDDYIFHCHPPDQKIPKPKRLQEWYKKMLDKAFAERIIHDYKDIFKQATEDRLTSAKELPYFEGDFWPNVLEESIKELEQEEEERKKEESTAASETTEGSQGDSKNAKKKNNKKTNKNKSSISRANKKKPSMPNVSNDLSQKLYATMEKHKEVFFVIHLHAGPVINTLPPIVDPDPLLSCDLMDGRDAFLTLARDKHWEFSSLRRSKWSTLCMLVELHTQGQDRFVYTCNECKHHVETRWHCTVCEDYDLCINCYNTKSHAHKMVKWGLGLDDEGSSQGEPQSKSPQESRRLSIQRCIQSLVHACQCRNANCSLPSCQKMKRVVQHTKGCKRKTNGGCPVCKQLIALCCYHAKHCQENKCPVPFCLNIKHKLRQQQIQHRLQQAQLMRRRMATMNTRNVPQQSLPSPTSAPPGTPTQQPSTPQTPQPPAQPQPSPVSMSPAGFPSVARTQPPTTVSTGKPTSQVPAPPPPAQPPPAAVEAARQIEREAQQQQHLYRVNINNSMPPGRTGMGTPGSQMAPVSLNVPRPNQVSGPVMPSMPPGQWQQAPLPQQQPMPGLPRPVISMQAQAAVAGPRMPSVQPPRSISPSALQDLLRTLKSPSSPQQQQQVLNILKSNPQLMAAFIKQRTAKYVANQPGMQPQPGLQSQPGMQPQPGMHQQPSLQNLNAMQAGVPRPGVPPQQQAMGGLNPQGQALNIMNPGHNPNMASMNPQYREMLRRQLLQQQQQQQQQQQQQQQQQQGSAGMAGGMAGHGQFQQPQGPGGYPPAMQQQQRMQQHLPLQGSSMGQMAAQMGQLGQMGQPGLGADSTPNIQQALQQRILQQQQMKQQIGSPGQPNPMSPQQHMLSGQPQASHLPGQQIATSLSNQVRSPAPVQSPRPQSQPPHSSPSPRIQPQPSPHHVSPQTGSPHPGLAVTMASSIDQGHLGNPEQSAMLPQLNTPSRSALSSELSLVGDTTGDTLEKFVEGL

inhibition [6]: Active
inhibition [7]: Active
SMILES: CNC(=O)Nc1ccc2c(c1)CCS21OC(=O)N(CC(=O)N(Cc2ccc(F)cc2)[C@@H](C)C(F)(F)F)C1=O (stereo partly drawn)
inhibition (Hepatocyte [1]): Active
Activity (Mus musculus [2]): inactive
inhibition (Hepatocyte [3]): Active
inhibition (Hepatocyte [4]): Active
inhibition (Mus musculus [5]): inactive
inhibition (Hepatocyte [8]): inactive
inhibition (Mus musculus [9]): Active
inhibition (Mus musculus [10]): Active
inhibition (Hepatocyte [11]): inactive
inhibition (Hepatocyte [12]): Active
inhibition (Mus musculus [13]): Active
inhibition (HepG2): inactive
inhibition (Hepatocyte [14]): Active
inhibition (Adipocyte): Active
inhibition (Hepatocyte [15]): Active
inhibition (Hepatocyte [16]): Active
